According to ChEMBL document CHEMBL1146203, “Acridone-based inhibitors of inosine 5'-monophosphate dehydrogenase: discovery and SAR leading to the identification of N-(2-(6-(4-ethylpiperazin-1-yl)pyridin-3-yl)propan-2-yl)-2- fluoro-9-oxo-9,10-dihydroacridine-3-carboxamide (BMS-566419)” (J Med Chem, 2007):
Calls of active or inactive are those of the source. No cut-off for these calls is given here.

How the values were obtained:
[1] = molecular target: Inosine-5'-monophosphate dehydrogenase 2 (Homo sapiens, UniProt P12268); assay: Inhibition of human IMPDH2
PBMC = assay: Inhibition of T cell proliferation in PBMC cells; format: functional, cell-based; conditions: Homo sapiens
How it was run: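 Human PBMCs isolated from heparinized whole blood by density gradient and plated at 5 × 10^4 cells/well in RPMI 1640 with 10% FBS. Stimulated with anti-CD3 OKT3 (200 ng/mL) plus soluble anti-CD28 (1 µg/mL). Compounds tested in triplicate from 3.3 µM in 3-fold dilutions with 0.5% DMSO for 72 h.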

CCRF-CEM = assay: Inhibition of CEM cell proliferation; format: functional, cell-based; conditions: Homo sapiens
How it was run: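 Human CEM T-lymphoblasts grown in RPMI 1640 with 10% heat-inactivated FBS and penicillin/streptomycin. Seeded at 3000 cells/well with 0.5% DMSO; compounds tested in triplicate from 10 µM top concentration in 3-fold dilutions.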

Cytochrome P450 1A2 = molecular target: T1, Cytochrome P450 1A2 (Homo sapiens, UniProt P05177); assay: Inhibition of CYP1A2; format: ADME
T1 sequence (P05177 whole entry): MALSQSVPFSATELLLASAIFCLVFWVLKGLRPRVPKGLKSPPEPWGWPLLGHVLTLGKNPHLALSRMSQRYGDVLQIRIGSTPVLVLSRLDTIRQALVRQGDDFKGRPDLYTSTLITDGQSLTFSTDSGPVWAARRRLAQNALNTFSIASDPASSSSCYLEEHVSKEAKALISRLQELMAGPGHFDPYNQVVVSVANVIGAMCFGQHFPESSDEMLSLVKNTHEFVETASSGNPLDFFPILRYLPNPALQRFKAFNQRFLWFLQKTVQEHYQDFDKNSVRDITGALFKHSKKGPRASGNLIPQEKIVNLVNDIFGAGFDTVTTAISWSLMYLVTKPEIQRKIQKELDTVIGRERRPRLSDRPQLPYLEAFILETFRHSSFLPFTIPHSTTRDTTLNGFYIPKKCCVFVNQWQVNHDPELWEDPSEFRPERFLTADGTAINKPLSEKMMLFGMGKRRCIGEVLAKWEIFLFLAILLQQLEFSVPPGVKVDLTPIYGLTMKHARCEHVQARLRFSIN
How it was run: (§1)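 Inhibition measured against isolated CYP enzymes.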

Cytochrome P450 3A4 = Cytochrome P450 3A4 (Homo sapiens, UniProt P08684); assay: Inhibition of CYP3A4; format: ADME; how it was run: as §1
Cytochrome P450 3A4, sequence (P08684 whole entry): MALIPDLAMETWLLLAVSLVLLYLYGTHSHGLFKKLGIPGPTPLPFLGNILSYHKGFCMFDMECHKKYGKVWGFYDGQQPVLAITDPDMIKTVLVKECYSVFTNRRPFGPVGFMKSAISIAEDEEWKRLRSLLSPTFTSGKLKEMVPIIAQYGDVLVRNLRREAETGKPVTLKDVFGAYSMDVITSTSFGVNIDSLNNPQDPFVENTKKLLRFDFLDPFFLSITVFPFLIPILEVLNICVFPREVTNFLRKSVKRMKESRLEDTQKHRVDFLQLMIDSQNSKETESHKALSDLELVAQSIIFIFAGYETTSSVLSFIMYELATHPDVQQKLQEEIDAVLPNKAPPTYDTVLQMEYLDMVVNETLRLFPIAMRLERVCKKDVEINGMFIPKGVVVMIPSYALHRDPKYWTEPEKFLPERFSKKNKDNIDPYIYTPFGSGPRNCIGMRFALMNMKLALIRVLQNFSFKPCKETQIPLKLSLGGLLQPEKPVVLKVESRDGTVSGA

[2] = Volume of distribution at steady state in cynomolgus monkey at 2 mg/kg, iv; format: ADME, organism-based, Macaca fascicularis; set-up: dose 2 mg/kg, route intravenous; conditions: in vivo, read-out: Vdss
How it was run: (§2)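 Rat and cynomolgus monkey PK: oral dose 10 mg/kg and iv dose 2 mg/kg; oral vehicle 60% PEG400/40% HCl at pH 3. Cmax, Tmax and AUC taken from the oral arm; T1/2, MRT, Cl and Vss from the iv arm; Fpo calculated. Values are the mean ± SD of three animals.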

Rattus norvegicus [3] = assay: Efficacy against Freund's complete adjuvant-induced arthritis in Lewis rat assessed as inhibition of paw swelling at 50 mg/kg, po after 21 days; format: functional, organism-based; set-up: dose 50 mg/kg
How it was run: (§3)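 Male Lewis rats; arthritis induced by subcutaneous Freund's complete adjuvant at the tail base. Oral dosing once daily for 21 days from day 0, in 60% PEG400/40% 0.01 N HCl vehicle; 8 rats per group. Hind paw volume was measured by plethysmometry at baseline and over three weeks, and the increase above baseline was calculated. Groups were compared with vehicle by Student's t test.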

[4] = AUC in cynomolgus monkey at 10 mg/kg, po; format: ADME, organism-based, Macaca fascicularis; set-up: dose 10 mg/kg, route oral; conditions: plasma; how it was run: as §2
[5] = AUC in rat at 10 mg/kg, po; format: ADME, organism-based; set-up: dose 10 mg/kg, route oral; conditions: plasma; how it was run: as §2
[6] = Cmax in rat at 10 mg/kg, po; format: ADME, organism-based; set-up: dose 10 mg/kg, route oral; conditions: in vivo; how it was run: as §2
Rattus norvegicus [7] = assay: Tmax in rat at 10 mg/kg, po; format: ADME, organism-based; set-up: dose 10 mg/kg, route oral; conditions: in vivo; how it was run: as §2
[8] = Bioavailability in rat at 10 mg/kg, po; format: ADME, organism-based; conditions: in vivo; how it was run: as §2
[9] = Half life in rat at 2 mg/kg, iv; format: ADME, organism-based; set-up: dose 2 mg/kg, route intravenous; conditions: in vivo; how it was run: as §2
[10] = Mean residence time in cynomolgus monkey at 2 mg/kg, iv; format: ADME, organism-based, Macaca fascicularis; set-up: dose 2 mg/kg, route intravenous; conditions: in vivo; how it was run: as §2
[11] = Bioavailability in cynomolgus monkey at 10 mg/kg, po; conditions: in vivo
[12] = Permeability across Caco-2 cells; format: ADME, cell-based; conditions: human, read-out: permeability
Cytochrome P450 2C19 = Cytochrome P450 2C19 (Homo sapiens, UniProt P33261); assay: Inhibition of CYP2C19; format: ADME; how it was run: as §1
Cytochrome P450 2C19, sequence (P33261 whole entry): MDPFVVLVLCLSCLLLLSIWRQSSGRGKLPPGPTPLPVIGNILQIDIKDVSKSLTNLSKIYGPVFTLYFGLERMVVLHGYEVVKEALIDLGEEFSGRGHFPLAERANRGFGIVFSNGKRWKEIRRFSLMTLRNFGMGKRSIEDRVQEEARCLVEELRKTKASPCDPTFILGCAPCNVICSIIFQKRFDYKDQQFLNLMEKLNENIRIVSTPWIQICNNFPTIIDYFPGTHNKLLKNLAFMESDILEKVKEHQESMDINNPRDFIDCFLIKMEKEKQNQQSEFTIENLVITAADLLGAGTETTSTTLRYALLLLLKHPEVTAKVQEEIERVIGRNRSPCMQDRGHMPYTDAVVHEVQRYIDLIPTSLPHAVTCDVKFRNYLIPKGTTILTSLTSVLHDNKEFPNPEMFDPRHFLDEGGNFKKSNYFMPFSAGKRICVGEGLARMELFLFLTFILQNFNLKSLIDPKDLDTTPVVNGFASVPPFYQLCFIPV

Rattus norvegicus [13] = assay: Efficacy against Freund's complete adjuvant-induced arthritis in Lewis rat assessed as inhibition of paw swelling at 10 mg/kg, po after 21 days; format: functional, organism-based; set-up: dose 10 mg/kg; how it was run: as §3
[14] = Clearance in cynomolgus monkey at 2 mg/kg, iv; format: ADME, organism-based, Macaca fascicularis; set-up: dose 2 mg/kg, route intravenous; conditions: in vivo; how it was run: as §2
Rattus norvegicus [15] = assay: Efficacy against Freund's complete adjuvant-induced arthritis in Lewis rat assessed as inhibition of paw swelling at 25 mg/kg, po after 21 days; format: functional, organism-based; set-up: dose 25 mg/kg; how it was run: as §3
Serum = assay: Protein binding in serum; format: ADME, cell-free; conditions: human
Cytochrome P450 2D6 = Cytochrome P450 2D6 (Homo sapiens, UniProt P10635); assay: Inhibition of CYP2D6; format: ADME; how it was run: as §1
Cytochrome P450 2D6, sequence (P10635 whole entry): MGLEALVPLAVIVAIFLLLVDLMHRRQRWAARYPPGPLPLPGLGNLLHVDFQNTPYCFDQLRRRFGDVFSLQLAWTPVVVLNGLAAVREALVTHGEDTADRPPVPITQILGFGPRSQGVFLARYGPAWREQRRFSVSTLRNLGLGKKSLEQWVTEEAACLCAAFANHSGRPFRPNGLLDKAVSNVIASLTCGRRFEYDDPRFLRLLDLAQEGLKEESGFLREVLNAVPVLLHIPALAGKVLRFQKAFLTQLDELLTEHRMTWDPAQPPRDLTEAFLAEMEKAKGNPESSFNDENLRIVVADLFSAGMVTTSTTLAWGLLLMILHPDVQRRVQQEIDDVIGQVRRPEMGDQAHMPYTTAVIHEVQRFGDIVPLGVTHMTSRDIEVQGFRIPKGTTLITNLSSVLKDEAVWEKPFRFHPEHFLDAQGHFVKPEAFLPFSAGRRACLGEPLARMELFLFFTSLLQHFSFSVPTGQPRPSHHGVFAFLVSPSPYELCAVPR

[16] = Lipophilicity, log P of the compound; format: physicochemical; conditions: octanol/water
[17] = Half life in cynomolgus monkey at 2 mg/kg, iv; format: ADME, organism-based, Macaca fascicularis; set-up: dose 2 mg/kg, route intravenous; conditions: in vivo; how it was run: as §2
[18] = Mean residence time in rat at 2 mg/kg, iv; format: ADME, organism-based; set-up: dose 2 mg/kg, route intravenous; conditions: in vivo; how it was run: as §2
[19] = Cmax in cynomolgus monkey at 10 mg/kg, po; format: ADME, organism-based, Macaca fascicularis; set-up: dose 10 mg/kg, route oral; conditions: in vivo; how it was run: as §2
Cytochrome P450 2C9 = Cytochrome P450 2C9 (Homo sapiens, UniProt P11712); assay: Inhibition of CYP2C9; format: ADME; how it was run: as §1
Cytochrome P450 2C9, sequence (P11712 whole entry): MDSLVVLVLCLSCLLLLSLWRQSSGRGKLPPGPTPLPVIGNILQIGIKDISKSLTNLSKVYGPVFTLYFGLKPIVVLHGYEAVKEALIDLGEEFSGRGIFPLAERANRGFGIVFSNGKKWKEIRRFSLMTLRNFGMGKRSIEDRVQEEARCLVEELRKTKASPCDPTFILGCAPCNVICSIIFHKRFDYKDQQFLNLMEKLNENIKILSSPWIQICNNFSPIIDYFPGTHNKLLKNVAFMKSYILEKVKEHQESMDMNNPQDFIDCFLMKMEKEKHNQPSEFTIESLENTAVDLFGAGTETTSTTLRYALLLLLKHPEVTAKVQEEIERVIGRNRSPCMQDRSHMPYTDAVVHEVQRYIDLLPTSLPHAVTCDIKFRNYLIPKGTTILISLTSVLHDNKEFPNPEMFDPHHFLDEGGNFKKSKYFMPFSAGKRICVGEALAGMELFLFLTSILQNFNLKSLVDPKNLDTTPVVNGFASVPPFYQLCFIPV

[20] = Volume of distribution at steady state in rat at 2 mg/kg, iv; format: ADME, organism-based; set-up: dose 2 mg/kg, route intravenous; conditions: in vivo, read-out: Vdss; how it was run: as §2
[21] = Clearance in rats at 2 mg/kg, iv; format: ADME, organism-based; set-up: dose 2 mg/kg, route intravenous; conditions: rat, in vivo; how it was run: as §2

In the case of `CC(C)(NC(=O)c1cc2[nH]c3ccccc3c(=O)c2cc1F)c1ccc(N2CCOCC2)nc1`, the IC50 [1] is reported as 20 nM, the IC50 (PBMC) is reported as 210 nM and the IC50 (CCRF-CEM) is reported as 660 nM.
`CC(C)(NC(=O)c1ccc2c(=O)c3ccccc3[nH]c2c1)c1ccncc1` showed an IC50 [1] of 53 nM, an IC50 (PBMC) of 630 nM and an IC50 (CCRF-CEM) of 2300 nM.
`CN(C)c1cc(C(C)(C)NC(=O)c2cc3[nH]c4ccccc4c(=O)c3cc2F)ccn1` gave an IC50 [1] of 14 nM, an IC50 (PBMC) of 220 nM and an IC50 (CCRF-CEM) of 640 nM.
`CC(C)(NC(=O)c1ccc2c(=O)c3ccccc3[nH]c2c1)c1cccnc1` gave an IC50 [1] of 42 nM, an IC50 (PBMC) of 590 nM and an IC50 (CCRF-CEM) of 2200 nM.
Work on `C[C@@H](NC(=O)c1ccc2c(=O)c3ccccc3[nH]c2c1)c1ccccc1` yielded an IC50 [1] of 95 nM.
With `CC(C)(NC(=O)c1cc2[nH]c3ccccc3c(=O)c2cc1F)c1cnc2c(c1)OCCN2` the IC50 [1] was 17 nM, the IC50 (PBMC) was 320 nM and the IC50 (CCRF-CEM) was 920 nM.
With `CN(C)S(=O)(=O)c1cccc(C(C)(C)NC(=O)c2cc3[nH]c4ccccc4c(=O)c3cc2F)c1` the IC50 [1] was 7.9 nM, the IC50 (PBMC) was 130 nM and the IC50 (CCRF-CEM) was 380 nM.
Work on `CC(C)(NC(=O)c1cc2[nH]c3ccccc3c(=O)c2cc1F)c1cccnc1` yielded an IC50 [1] of 11 nM, an IC50 (PBMC) of 140 nM and an IC50 (CCRF-CEM) of 420 nM.
For `O=C(NCc1ccccc1)c1ccc2c(=O)c3ccccc3[nH]c2c1`, the IC50 [1] was 2200 nM.
Work on `CCN1CCN(c2ccc(C(C)(C)NC(=O)c3cc4[nH]c5ccccc5c(=O)c4cc3F)cn2)CC1` yielded an IC50 [1] of 17 nM, an IC50 (Cytochrome P450 1A2) of over 20000 nM and an IC50 (Cytochrome P450 3A4) of 13000 nM. The Vd [2] was 1.1 L/kg, the Activity (Rattus norvegicus [3]) was “Active” and the AUC [4] was 102 µM·h. For the same molecule, the AUC [5] was 5.2 µM·h, the Cmax [6] was 0.41 µM and the Tmax (Rattus norvegicus [7]) was 4 h. For the same molecule, the bioavailability [8] was 43%, the half-life [9] was 3.6 h and the MRT [10] was 5.5 h. The bioavailability [11] was 88%, the Papp [12] was 32 ×10⁻⁶ cm/s and the IC50 (Cytochrome P450 2C19) was 19000 nM. For the same molecule, the Activity (Rattus norvegicus [13]) was “Active”, the IC50 (PBMC) was 220 nM and the clearance [14] was 3.4 mL/min/kg. The IC50 (CCRF-CEM) was 770 nM, the Activity (Rattus norvegicus [15]) was “Active” and the Activity (Serum) was 92%. For the same molecule, the IC50 (Cytochrome P450 2D6) was over 20000 nM, the logP [16] was 2.5 and the half-life [17] was 4 h. It also gave an MRT [18] of 4.4 h, a Cmax [19] of 26 µM and an IC50 (Cytochrome P450 2C9) of over 20000 nM. The Vd [20] was 7.4 L/kg and the clearance [21] was 29 mL/min/kg.
`COc1c(C)c2c(c(O)c1C/C=C(\C)CCC(=O)O)C(=O)OC2` [MYCOPHENOLIC ACID] showed an IC50 (PBMC) of 130 nM.
`COc1cc(C(C)(C)NC(=O)c2cc3[nH]c4ccccc4c(=O)c3cc2F)cnc1N1CCOCC1` showed an IC50 [1] of 20 nM, an IC50 (PBMC) of 320 nM and an IC50 (CCRF-CEM) of 810 nM.
Molecule `CC(C)(NC(=O)c1cc2[nH]c3ccccc3c(=O)c2cc1F)c1ccc(S(C)(=O)=O)cc1` has an IC50 [1] of 12 nM, an IC50 (PBMC) of 170 nM and an IC50 (CCRF-CEM) of 480 nM.
